Reference: ChEMBL document CHEMBL1123557, “N-substituted 1,2,3,4,4a,5,6,10b-octahydrobenzo[f]quinolines and 3-phenylpiperidines: effects on central dopamine and sigma receptors” (J Med Chem, 1987)
Activity calls are given as the source filed them. The calls are words filed in the database; no cut-off is given here.

Legend:
[1] = biological target: Sigma non-opioid intracellular receptor 1 (Rattus norvegicus, UniProt Q9R0C9); experiment: In vitro for binding affinity against sigma receptor using [3H](+)-3-PPP as radioligand
Chain of Sigma non-opioid intracellular receptor 1 (Q9R0C9 whole entry): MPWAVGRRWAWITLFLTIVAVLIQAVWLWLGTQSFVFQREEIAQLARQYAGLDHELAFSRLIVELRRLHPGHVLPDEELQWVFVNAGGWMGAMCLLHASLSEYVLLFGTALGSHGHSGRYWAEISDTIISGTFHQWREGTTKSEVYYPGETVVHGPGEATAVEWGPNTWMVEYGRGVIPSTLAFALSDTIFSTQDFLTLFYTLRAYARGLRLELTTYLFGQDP
In short: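 Whole rat brain membranes (male Sprague-Dawley) in 50 mM Tris-HCl pH 8.0. Nonspecific binding defined with 1 μM haloperidol. Rapid filtration onto PEI-treated glass fiber filters, scintillation counting. IC50 from iterative curve fitting.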

Rattus norvegicus [2] = experiment: post-synaptic dopaminergic effect was assessed by the increase in locomotor activity at 30 min time interval by 1.06 umol/kg dosage administration; type: functional
D(2) dopamine receptor [3] = biological target: T1, D(2) dopamine receptor (Rattus norvegicus, UniProt P61169); experiment: Binding affinity against Dopamine receptor D2 using [3H]spiperone as radioligand
T1 sequence (P61169 whole entry): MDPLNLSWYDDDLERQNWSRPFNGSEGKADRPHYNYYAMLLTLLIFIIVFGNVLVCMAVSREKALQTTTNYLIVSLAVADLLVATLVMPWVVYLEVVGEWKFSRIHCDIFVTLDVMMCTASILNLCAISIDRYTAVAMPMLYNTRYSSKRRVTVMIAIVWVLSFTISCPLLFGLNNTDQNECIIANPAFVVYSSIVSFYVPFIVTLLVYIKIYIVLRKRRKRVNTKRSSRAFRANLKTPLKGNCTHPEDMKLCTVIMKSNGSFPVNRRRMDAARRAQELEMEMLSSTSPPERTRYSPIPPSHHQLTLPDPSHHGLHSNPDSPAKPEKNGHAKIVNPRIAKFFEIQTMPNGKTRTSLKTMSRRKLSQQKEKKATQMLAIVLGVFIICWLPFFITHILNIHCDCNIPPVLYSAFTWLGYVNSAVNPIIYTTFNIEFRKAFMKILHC
In short: (§1)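 Rat striatal membranes (male Sprague-Dawley, 150–250 g), washed three times in 50 mM Tris-HCl pH 7.7. 0.2–0.4 nM [3H]spiperone with 100 mM NaCl and 3 mM MgCl2, about 2 mg tissue, 15 min at 37 °C. Nonspecific binding defined with 1 μM haloperidol. Bound ligand collected by filtration onto PEI-treated glass fiber filters and counted by scintillation. Competition curves fitted iteratively.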

D(2) dopamine receptor [4] = biological target: T1, D(2) dopamine receptor; experiment: Compound was tested in vitro for binding affinity against Dopamine receptor D2 using [3H]-spiperone as radioligand; in short: as §1
[5] = biological target: D(2) dopamine receptor (Rattus norvegicus) (UniProt P61169); experiment: Tested in vivo for binding affinity against Dopamine receptor D2 using nonradiolabeled 5,6-di-n-Pr-ADTN; type: organism-based; set-up: concentration or dose not given beside the values
Chain of D(2) dopamine receptor (Rattus norvegicus) (P61169 whole entry): as above

[6] = system: Dopamine D2 receptor (Rattus norvegicus); experiment: Effective dose required for DOPA accumulation (presynaptic dopaminergic effect) in rat
Rattus norvegicus [7] = experiment: post-synaptic dopaminergic effect was assessed by the increase in locomotor activity at 30 min time interval by 3.1 umol/kg dosage administration; type: functional
Rattus norvegicus [8] = experiment: post-synaptic dopaminergic effect was assessed by the increase in locomotor activity at 30 min time interval by 265 umol/kg dosage administration; type: functional
Rattus norvegicus [9] = species: Rattus norvegicus; experiment: Effective dose required for DOPA accumulation (presynaptic dopaminergic effect) in rat; I is inactive; type: functional, organism-based
In short: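 Male Sprague-Dawley rats (200–300 g); drug in saline given sc. DOPA measured by HPLC with electrochemical detection in each brain area. Dose-response curves used four to six dose levels per substance and area.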

Rattus norvegicus [10] = experiment: post-synaptic dopaminergic effect was assessed by the increase in locomotor activity at 30 min time interval by 25 umol/kg dosage administration; type: functional
Rattus norvegicus [11] = experiment: post-synaptic dopaminergic effect was assessed by the increase in locomotor activity at 30 min time interval by 200 umol/kg dosage administration; type: functional
Rattus norvegicus [12] = experiment: post-synaptic dopaminergic effect was assessed by the increase in locomotor activity at 30 min time interval by 53 umol/kg dosage administration; type: functional
Rattus norvegicus [13] = experiment: post-synaptic dopaminergic effect was assessed by the increase in locomotor activity at 30 min time interval by 106 umol/kg dosage administration; type: functional
Rattus norvegicus [14] = experiment: post-synaptic dopaminergic effect was assessed by the increase in locomotor activity at 30 min time interval by 50 umol/kg dosage administration; type: functional
Rattus norvegicus [15] = experiment: post-synaptic dopaminergic effect was assessed by the increase in locomotor activity at 30 min time interval by 100 umol/kg dosage administration; type: functional
Rattus norvegicus [16] = experiment: post-synaptic dopaminergic effect was assessed by the increase in locomotor activity at 30 min time interval by 7 umol/kg dosage administration; type: functional
Rattus norvegicus [17] = experiment: post-synaptic dopaminergic effect was assessed by the increase in locomotor activity at 30 min time interval by 10.6 umol/kg dosage administration; type: functional
Rattus norvegicus [18] = experiment: post-synaptic dopaminergic effect was assessed by the increase in locomotor activity at 30 min time interval by 213 umol/kg dosage administration; type: functional

| Compound | IC50 [1] [nM] | IC50 (D(2) dopamine receptor [3]) [nM] | other results |
| --- | --- | --- | --- |
| CCCN1CCCC2c3cc(O)ccc3CCC21 (racemic; 21) | 19 | 101 | Accumulated counts (Rattus norvegicus [2]): 188 |
| CCCN1CCC[C@@H]2c3cccc(O)c3CC[C@@H]21 (racemic) | 416 | 2100 |  |
| CCCCN1CCCC2c3cc(O)ccc3CCC21 (racemic; 33) | 35 |  | IC50 (D(2) dopamine receptor [4]): 10400 nM |
| CCCN1CCCC2c3cc(O)ccc3CCC21 (stereo in doubt; form 2) [listing 1 of 2 here] | 21 | 25 | Accumulated counts (Rattus norvegicus [2]): 155 |
| CCCCN1CCCC2c3cccc(O)c3CCC21 (racemic) | 23 | 38 | Control [5]: 57%; ED50 [6]: 0.08 µmol/kg; Accumulated counts (Rattus norvegicus [7]): 196 |
| CCCN1CCCC2c3cc(O)ccc3CCC21 (stereo in doubt; form 2) [listing 2 of 2 here] |  |  | ED50 [6]: 0.004 µmol/kg |
| CCN1CCCC2c3cc(O)ccc3CCC21 (racemic) | 70 | 110 | Control [5]: 57%; ED50 [6]: 0.017 µmol/kg; Accumulated counts (Rattus norvegicus [2]): 47 |
| CCCN1CCCC2c3cc(O)ccc3CCC21 (stereo in doubt; form 1) [listing 1 of 2 here] |  |  | ED50 [6]: 0.25 µmol/kg |
| Oc1cccc([C@H]2CCCNC2)c1 | 4570 | 435 | Accumulated counts (Rattus norvegicus [8]): 47 |
| Oc1ccc2c(c1)C1CCCN(CCc3ccccc3)C1CC2 (racemic) | 27 | 990 | ED50 (Rattus norvegicus [9]): inactive; Accumulated counts (Rattus norvegicus [10]): 72 |
| Oc1cccc([C@@H]2CCCNC2)c1 | 15600 | 1750 | ED50 (Rattus norvegicus [9]): inactive; Accumulated counts (Rattus norvegicus [11]): 4 |
| CCCCN1CCC[C@@H](c2cccc(O)c2)C1 | 31 | 275 | Accumulated counts (Rattus norvegicus [12]): 63; Control [5]: 43% |
| CN1CCCC2c3cc(O)ccc3CCC21 (racemic) | 221 | 265 | Control [5]: 57%; ED50 [6]: 0.4 µmol/kg; Accumulated counts (Rattus norvegicus [13]): 60 |
| Oc1ccc2c(c1)C1CCCN(Cc3ccccc3)C1CC2 (racemic) | 11 | 3440 | ED50 (Rattus norvegicus [9]): inactive; Accumulated counts (Rattus norvegicus [14]): 78 |
| CN1CCCC(c2cccc(O)c2)C1 (configuration not stated) | 1910 | 1950 | Accumulated counts (Rattus norvegicus [15]): 36 |
| Oc1cccc([C@@H]2CCCN(CCc3ccccc3)C2)c1 | 16 | 44 | Accumulated counts (Rattus norvegicus [16]): 71 |
| CCCN1CCCC2c3ccc(O)cc3CCC21 (racemic; 30) |  |  | ED50 (Rattus norvegicus [9]): inactive |
| Oc1cccc2c1CCC1C2CCCN1CCc1ccccc1 (racemic) | 65 | 6 | Control [5]: 67%; ED50 [6]: 0.043 µmol/kg; Accumulated counts (Rattus norvegicus [10]): 143 |
| Oc1cccc2c1CC[C@H]1NCCC[C@H]21 | 2370 | 1550 |  |
| CCCN1CCCC2c3cc(O)ccc3CCC21 (stereo in doubt; form 1) [listing 2 of 2 here] | 520 |  | Accumulated counts (Rattus norvegicus [17]): 28 |
| CCCN1CCCC(c2ccc(O)cc2)C1 (configuration not stated) | 276 | 13000 | ED50 (Rattus norvegicus [9]): inactive |
| CCCN1CCC[C@@H]2c3cccc(O)c3CC[C@@H]21 | 48 | 160 | Accumulated counts (Rattus norvegicus [7]): 59 |
| Oc1ccc2c(c1)C1CCCNC1CC2 (racemic; 31) | 11600 | 30400 |  |
| Oc1cccc2c1CCC1NCCCC21 (racemic) | 14900 | 7500 | ED50 (Rattus norvegicus [9]): inactive; Accumulated counts (Rattus norvegicus [13]): 10 |
| CCCN1CCC[C@@H](c2cccc(O)c2)C1 [PRECLAMOL] |  |  | Accumulated counts (Rattus norvegicus [18]): 12; Control [5]: 33% |
| Oc1ccc2c(c1)C1CCCNC1CC2 (racemic; 18) |  |  | Control [5]: 90% |
